The source of these data is ChEMBL document CHEMBL4004836, “Design, synthesis and anticancer properties of IsoCombretaQuinolines as potent tubulin assembly inhibitors” (Eur J Med Chem, 2017).

Assay [1] is described as follows: Cytotoxicity against human U87 cells assessed as decrease in cell growth after 72 hrs by resazurin dye-based fluorimetric method. It counts as functional, U-87MG ATCC. The note with it: U-87 MG. The essentials: (§1)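 Lines grown in RPMI 1640 with 10% FCS and 1% glutamine, 37 °C, 5% CO2. K562R is a doxorubicin-resistant K562 line. Seeded 5 × 10^3 cells/well, compound in DMSO (<0.1%) added after 24 h, then 72 h exposure. Resazurin for 2 h, fluorescence ex 560/em 590 nm. IC50 from 50% fluorescence drop versus untreated cells. Triplicate, averaged.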
(In general: Resazurin is reduced to fluorescent resorufin, in cell work by metabolically active cells.)

Assay [2] can be described thus: Inhibition of sheep brain tubulin assembly by DAPI staining-based fluorimetric method. On the set-up: species or system Ovis aries. A digest of the protocol: (§2)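 Sheep brain tubulin purified by two assembly-disassembly cycles, about 2-3 mg/mL in 0.1 M MES, 0.5 mM MgCl2, 1 mM EGTA, 1 mM GTP, pH 6.6. Assembly followed by DAPI fluorescence at 37 °C. IC50 = concentration halving maximum assembly rate versus no compound. Single-point values given as % inhibition at 100 µM. Mean of three experiments.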

In assay [3] the test system is HCT-116. In words: Cytotoxicity against human HCT116 cells assessed as decrease in cell growth after 72 hrs by resazurin dye-based fluorimetric method. Conditions: HCT-116, 72 h. It counts as functional. The essentials:
as §1

In assay [4] the test system is A549. In words: Disruption of microtubule network organization in human A549 cells assessed as decrease in mitotic spindle formation after 24 hrs by DAPI staining-based inverted microscopic method. It counts as cell-based. The essentials: (§3)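 A549 cells on chamber slides, 24 h with or without compound. Fixed in 2% paraformaldehyde for 30 min, permeabilized with 0.25% Triton X-100, blocked with 1% BSA/10% goat serum. Mouse anti-β-tubulin overnight at 4 °C, then Alexa 647 secondary with Hoechst 33258 for 2 h, Alexa 488 phalloidin for F-actin. Imaged by inverted microscope, 60X oil objective.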

Assay [5] deals with K562. In words: Cytotoxicity against human K562 cells assessed as decrease in cell growth after 72 hrs by resazurin dye-based fluorimetric method. It counts as functional. The note with it: K562, 72 h. The essentials:
as §1

Assay [6] concerns A549. In words: Cell cycle arrest in human A549 cells assessed as accumulation at G2/M phase at 10 nM after 24 hrs by propidium iodide staining-based flow cytometric method. It counts as functional. The essentials:
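Exponentially growing A549 cells exposed for 24 h to 0.5, 1, 5 or 10 nM, with DMSO alone as control. DNA content read by propidium iodide staining and flow cytometry to give the cell-cycle profile.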
(A flow cytometer gives signals particle by particle.)

Assay [7] has as its system A549. In words: Cytotoxicity against human A549 cells assessed as decrease in cell growth after 72 hrs by resazurin dye-based fluorimetric method. It counts as functional. Conditions: A549, 72 h. The essentials:
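A549 grown in DMEM (4.5 g/L glucose, 10% FCS, 1% glutamine), 37 °C, 5% CO2. Seeded 5 × 10^3 cells/well, compound in DMSO (<0.1%) added after 24 h, 72 h exposure. Resazurin (CellTiter-Blue) for 2 h, fluorescence ex 560/em 590 nm. IC50 = concentration halving fluorescence versus untreated cells. Triplicate; mean of three experiments.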

Assay [8] deals with K-562R. Description: Cytotoxicity against human K562R cells assessed as decrease in cell growth after 72 hrs by resazurin dye-based fluorimetric method. The class given is functional. The essentials: as §1
Assay [9] has as its system A549. Description: Induction of microtubule network fragmentation in human A549 cells after 24 hrs by DAPI staining-based inverted microscopic method. The class given is cell-based. The essentials: as §3
Assay [10] is filed under the species Ovis aries. Description: Inhibition of sheep brain tubulin assembly at 100 uM by DAPI staining-based fluorimetric method relative to control. The essentials:
as §2

Each structure is given as a SMILES string. Activity calls are given as the source filed them. No cut-off for these calls is given here.

On to `C=C(c1ccc(OC)cc1)c1cc(C(F)(F)F)nc2ccccc12`, for which the IC50 in assay [1] is 21.7 nM.

For `C=C(c1ccc(OC)c(O)c1)c1cc(C)nc2ccccc12`, the concentration for half-maximal inhibition (IC50) was determined as 3900 nM in assay [2]; 0.9 nM in assay [3]; 1.8 nM in assay [5]; 0.4 nM in assay [7]; 1.5 nM in assay [1]; 2.4 nM in [8]. Moreover, the Activity entry in [4] and in [9] was “Dose-dependent effect” throughout. Further, the outcome in assay [6] was Active.

`C=C(c1ccc(OC)cc1)c1cc(CO)nc2ccccc12`: the figures for the half-inhibitory concentration (IC50) in assay [2] and in [1] were 14300 nM and 390 nM, respectively.

Take `C=C(c1ccc(OC)c(F)c1)c1cc(C)nc2ccccc12`: the IC50 turned out to be 2200 nM in assay [2]; 9.6 nM in [3]; 5 nM in [5]; 9.5 nM in [7]; 4 nM in assay [1]; 2.4 nM in [8].

Take `COc1ccc(C(=O)c2cc(C)nc3ccccc23)cc1`: the IC50 in assay [2] turned out to be 7200 nM; in assay [3], 130 nM; in assay [5], 139 nM; in assay [1], 25 nM; in assay [8] it was 52 nM.

On to `C=C(c1ccc(OC)c(O)c1)c1nc(C)nc2ccccc12`, for which the figures for the 50% inhibitory concentration (IC50) in [2] and in assay [1] were 600 nM and 6.1 nM, respectively.

As to `C=C(c1ccc(OC)cc1)c1cc(C)nc2ccccc12`, the half-inhibitory concentration (IC50) was found to be 1100 nM in assay [2]; 3 nM in assay [3]; 17 nM in assay [5]; 18.5 nM in [7]; 21 nM in assay [1]; 0.7 nM in assay [8].

As for `C=C(c1ccc(OC)cc1)c1nc(C)nc2ccccc12`, the concentration for half-maximal inhibition (IC50) in assay [1] came out at 40 nM.

As to `C=C(c1ccc(OC)cc1)c1cc(C)cc2ccccc12`, the IC50 is 17100 nM in assay [2] and 140 nM in assay [1].

With `C=C(c1ccc(OC)cc1)c1cc(C#N)nc2ccccc12`, the IC50 in assay [2] amounted to 1100 nM; in assay [3], 1.6 nM; in assay [5], 9 nM; in assay [7], 50 nM; in [1] it was 1 nM; in assay [8], 0.9 nM.

Consider `C=C(c1ccc(OC)cc1)c1cc(C(=O)OC)nc2ccccc12`, for which the half-inhibitory concentration (IC50) came out at 3900 nM in [2]; 160 nM in assay [3]; 88 nM in assay [5]; 2.3 nM in assay [1]; 18 nM in [8].

Take `C=C(c1ccc(OC)cc1)c1cc(C(=O)O)nc2ccccc12`: in [10], the inhibition turned out to be 29%. Moreover, in [1], the IC50 worked out at 75 nM.

Consider `C=C(c1ccc(OC)c(O)c1)c1cc(OC)c(OC)c(OC)c1`, for which the 50% inhibitory concentration (IC50) in assay [2] was 2000 nM; in assay [5] it was 0.8 nM; in assay [7], 8.2 nM; in [1], 7.8 nM; in assay [8], 1.1 nM.

On to `COc1ccc(C(=CC#N)c2cc(C)nc3ccccc23)cc1`, for which the IC50 was determined as 1900 nM in assay [2]; 13.2 nM in assay [3]; 17 nM in assay [5]; 79 nM in assay [7]; 0.25 nM in assay [1]; 6.6 nM in assay [8].

Consider `C=C(c1ccc(OC)cc1)c1cc(C(N)=O)nc2ccccc12`, for which the IC50 in assay [2] was determined as 23800 nM; in assay [1] it was 240 nM.

In [10], `C=C(c1ccc(OC)cc1)c1nc2ccccc2nc1C` gave an inhibition of 24%. Moreover, in [1], the half-maximal inhibitory concentration (IC50) stood at 690 nM.

Molecule `C=C(c1ccc(OC)cc1)c1nc(C)cc2ccccc12` gave an inhibition in assay [10] of 53%. Also, the IC50 in assay [1] is 300 nM.

As usually defined, the IC50 is the concentration needed to halve the response being measured. In general, inhibition refers to the percentage by which the read-out fell short of the control. A lower inhibition goes with little suppression.
